Calls of active or inactive are those of the source.
Assays:
[1] = tested on: Canis familiaris; assay: Antisecretory activity in Beagle dog assessed as inhibition of histamine-stimulated gastric acid secretion at 40 mg/kg, po administered 1 hr prior to histamine challenge measured every 30 mins for 90 mins relative to placebo control; type: functional, organism-based; design: dose 40 mg/kg; details: Canis lupus familiaris, Stomach
Method in brief: (§1)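 Conscious female beagles (7–10 kg) with a chronic gastric fistula received compound through the gastric cannula, called oral. Gastric output was collected over three 30-min periods (90 min) after the stimulant. Titratable acid in an aliquot was titrated to pH 7 with 0.01 N NaOH using a glass-calomel electrode. The value is the maximal % drop in acid concentration against a placebo trial in the same dog, with SE where more than two animals.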

[2] = target: Histamine H2 receptor (Rattus norvegicus, UniProt P25102); assay: Antagonist activity at histamine H2 receptor in Charles River rat assessed as inhibition of histamine-mediated electrically stimulated uterine contraction
Method in brief: (§2)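 Uteri taken from female rats (150–200 g) primed with diethylstilbesterol (0.16 mg/rat) 16–20 h before sacrifice. Single horns were held in McEwen's solution at 34 °C under 95% O2–5% CO2. They were stimulated electrically every 50 s for 10 s with maximal current and 60 Hz trains of 1-ms pulses, and the block of the histamine response was scored. Footnote cutoff: under 30% reduction with test compound at 20 µg/mL.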

[3] = tested on: Canis familiaris; assay: Antisecretory activity in Beagle dog assessed as inhibition of gastrin tetrapeptide-stimulated gastric acid secretion at 20 mg/kg, po administered 1 hr prior to gastrin tetrapeptide challenge measured every 30 mins for 90 mins relative to placebo control; type: functional; details: Canis lupus familiaris, Stomach; method in brief: as §1
[4] = target: Histamine H2 receptor (Rattus norvegicus) (UniProt P25102); assay: Antagonist activity at histamine H2 receptor in Charles River rat assessed as inhibition of histamine-mediated electrically stimulated uterine contraction at 20 ug/mL relative to histamine-treated placebo; method in brief: as §2
[5] = target: Histamine H2 receptor (Cavia porcellus) (UniProt P47747); assay: Antagonist activity at histamine H2 receptor in Hartley guinea pig atrium assessed as ratio of histamine concentration required in control to that required in presence of compound to increase atrium rate by 50 beats/min at 10 ug/mL; details: Cardiac atrium
Method in brief: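 Spontaneously beating Hartley guinea pig atria were dissected free of other myocardium and held in McEwen's solution on a transducer. Rate was counted from the tracing. Histamine was given at increasing concentrations (0.05–3.2 µg/mL) with placebo or with inhibitor at 10 µg/mL. The value is the ratio of histamine concentration needed to raise rate by 50 beats/min in the placebo trial to that needed with compound.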

[6] = tested on: Canis familiaris; assay: Antisecretory activity in Beagle dog assessed as inhibition of histamine-stimulated gastric acid secretion at 20 mg/kg, po administered 1 hr prior to histamine challenge measured every 30 mins for 90 mins relative to placebo control; type: functional; details: Canis lupus familiaris, Stomach; method in brief: as §1
[7] = tested on: Canis familiaris; assay: Antisecretory activity in Beagle dog assessed as inhibition of gastrin tetrapeptide-stimulated gastric acid secretion at 40 mg/kg, po administered 1 hr prior to gastrin tetrapeptide challenge measured every 30 mins for 90 mins relative to placebo control; type: functional, organism-based; design: dose 40 mg/kg; details: Canis lupus familiaris, Stomach; method in brief: as §1

Chain of Histamine H2 receptor (Cavia porcellus) (P47747 whole entry): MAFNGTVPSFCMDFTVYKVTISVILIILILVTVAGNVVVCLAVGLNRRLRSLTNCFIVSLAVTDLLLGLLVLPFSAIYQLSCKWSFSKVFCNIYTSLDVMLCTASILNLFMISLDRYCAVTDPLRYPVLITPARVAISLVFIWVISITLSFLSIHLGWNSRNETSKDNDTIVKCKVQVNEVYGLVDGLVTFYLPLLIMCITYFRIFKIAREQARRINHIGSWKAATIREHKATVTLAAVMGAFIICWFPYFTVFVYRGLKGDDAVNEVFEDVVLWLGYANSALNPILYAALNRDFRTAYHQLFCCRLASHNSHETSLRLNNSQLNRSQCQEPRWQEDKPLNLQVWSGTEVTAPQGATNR
Chain of Histamine H2 receptor (Rattus norvegicus) (P25102 whole entry): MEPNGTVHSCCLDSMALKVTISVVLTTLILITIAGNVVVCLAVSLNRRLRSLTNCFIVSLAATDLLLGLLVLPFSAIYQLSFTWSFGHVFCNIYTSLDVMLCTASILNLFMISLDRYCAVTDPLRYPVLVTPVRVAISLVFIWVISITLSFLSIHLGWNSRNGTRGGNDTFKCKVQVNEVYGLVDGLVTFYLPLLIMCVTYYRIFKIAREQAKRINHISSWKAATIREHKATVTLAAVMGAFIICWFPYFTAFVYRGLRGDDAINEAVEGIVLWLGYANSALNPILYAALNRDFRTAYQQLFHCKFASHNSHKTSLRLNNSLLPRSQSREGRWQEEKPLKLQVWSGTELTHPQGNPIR
Chain of Histamine H2 receptor (P25102 whole entry): as above

| SMILES | inhibition [1] | EC50 [2] [µM] | inhibition in vivo at 20 mg/kg [3] [%] | inhibition [4] [%] | Ratio [5] | inhibition in vivo at 20 mg/kg [6] [%] | inhibition [7] |
| --- | --- | --- | --- | --- | --- | --- | --- |
| Cc1nc2c(ccc(=O)n2CCN(C)C)c(C)c1C | inactive | 48.2 | 61 | – | – | – | – |
| CN(C)CCn1c(=O)ccc2ccccc21 | inactive | – | < 25 | < 30 | – | – | – |
| CCn1c(=O)ccc2c(C)cc(C)nc21 | inactive | – | < 25 | < 30 | – | – | – |
| Cc1cc(C(F)(F)F)nc2c1ccc(=O)n2CCN(C)C | inactive | 5.35 | 34 | – | – | – | – |
| CCCCN(CCCC)CCn1c(=O)ccc2c(C)cc(C)nc21 | inactive | 5.46 | 33 | – | – | – | – |
| Cc1cc(C)c2ccc(=O)n(CCCCN(C)C)c2n1 | inactive | – | < 25 | < 30 | – | – | – |
| Cc1cc(C(F)(F)F)c2ccc(=O)n(CCN(C)C)c2n1 | inactive | – | 52 | < 30 | – | – | – |
| Cc1cc(C)c2ccc(=O)n(CCN(C3CCCCC3)C3CCCCC3)c2n1 | inactive | – | < 25 | < 30 | – | – | – |
| CN(C)CCn1c(=O)ccc2c(C(F)(F)F)cc(C(F)(F)F)nc21 | inactive | – | 32 | < 30 | – | – | – |
| Cc1cc(C)c2ccc(=S)n(CCN(C)C)c2n1 | inactive | 14 | 41 | – | – | – | – |
| Cc1cc(C)c2ccc(=O)n(CC(C)(C)N(C)C)c2n1 | inactive | 38 | 38 | – | – | – | – |
| COc1cc(C)c2ccc(=O)n(CCN(C)C)c2n1 | inactive | 26.8 | 27 | – | – | – | – |
| Cc1ccc2ccc(=O)n(CCN(C)C)c2n1 | inactive | 9.43 | < 25 | – | – | – | – |
| Cc1cc(C)c2c(n1)N(CCN(C)C)C(=O)CC2 | inactive | 19.4 | < 25 | – | 0.013 | – | – |
| CC(C)N(CCn1c(=O)ccc2cccnc21)C(C)C | inactive | 76.5 | 51 | – | – | – | – |
| Cc1ccnc2c1ccc(=O)n2CCN(C)C | inactive | – | 58 | < 30 | – | – | – |
| Cc1cc(Cl)nc2c1ccc(=O)n2CCN(C)C | inactive | 34.7 | < 25 | – | – | – | – |
| Cc1cc(C)c2ccc(=O)n(CCCN(C)C)c2n1 | inactive | – | 31 | < 30 | – | – | – |

| SMILES | inhibition [1] | EC50 [2] [µM] | inhibition in vivo at 20 mg/kg [3] [%] | inhibition [4] [%] | Ratio [5] | inhibition in vivo at 20 mg/kg [6] [%] | inhibition [7] |
| --- | --- | --- | --- | --- | --- | --- | --- |
| CC(C)Cc1ccc2ccc(=O)n(CCN(C)C)c2n1 | inactive | 0.585 | < 25 | – | 0.21 | – | – |
| Cc1cc(C)c2ccc(=O)n(CCN(C(C)C)C(C)C)c2n1 | inactive | 4.78 | 57 | – | 0.011 | – | – |
| CC(C)c1ccc2ccc(=O)n(CCN(C)C)c2n1 | inactive | 2.31 | < 25 | – | – | – | – |
| CN(C)CCn1c(=O)ccc2cccnc21 | inactive | – | 59 | < 30 | 0.54 | – | – |
| CCc1cc(CC)c2ccc(=O)n(CCN(C)C)c2n1 | inactive | 19 | < 25 | – | – | – | – |
| C/N=C(\S)NCCSCc1[nH]cnc1C [METIAMIDE] | – | 1.15 | – | – | – | – | – |
| Cc1cc(C)c2ccc(=O)n(CC[N+](C)(C)C)c2n1 | inactive | – | < 25 | < 30 | – | – | – |
| CCc1ccc2ccc(=O)n(CCN(C)C)c2n1 | inactive | 3.22 | < 25 | – | – | – | – |
| Cc1cc(C)c2ccc(=O)n(CCN3CCCCC3)c2n1 | inactive | 10.7 | 40 | – | – | – | – |
| Cc1cc(C)c2ccc(=O)n(CCN)c2n1 | inactive | 156 | < 25 | – | – | – | – |
| CCN(CC)CCn1c(=O)ccc2c(C)cc(C)nc21 | inactive | 4.1 | < 25 | – | – | – | – |
| CNCCn1c(=O)ccc2c(C)cc(C)nc21 | inactive | 91.2 | < 25 | – | – | – | – |
| Cc1cc(C)c2ccc(=O)n(CCN3C(C)(C)CCCC3(C)C)c2n1 | inactive | – | < 25 | < 30 | – | – | – |
| Cc1cnc2c(ccc(=O)n2CCN(C)C)c1 | inactive | – | 58 | < 30 | – | – | – |
| Cc1cc(C)c2ccc(=O)n(CCN(C)C)c2n1 | inactive | 16 | 40 | – | 0.18 | – | – |
| CNC(=S)NCCSCc1[nH]cnc1C [METIAMIDE] | – | – | 76 | – | 0.003 | 46 | – |
| Cc1cc(C)c2c(n1)N(CCN(C)C)CCC2 | inactive | 4.33 | – | – | – | – | inactive |
